What was measured:
sEH = target: T1, sEH (Mus musculus, UniProt P34914); experiment: In vivo target engagement: residual sEH activity; details: mice, 1 mg/kg i.p. in DMSO, 4 h after dosing
T1 sequence (P34914 1-554): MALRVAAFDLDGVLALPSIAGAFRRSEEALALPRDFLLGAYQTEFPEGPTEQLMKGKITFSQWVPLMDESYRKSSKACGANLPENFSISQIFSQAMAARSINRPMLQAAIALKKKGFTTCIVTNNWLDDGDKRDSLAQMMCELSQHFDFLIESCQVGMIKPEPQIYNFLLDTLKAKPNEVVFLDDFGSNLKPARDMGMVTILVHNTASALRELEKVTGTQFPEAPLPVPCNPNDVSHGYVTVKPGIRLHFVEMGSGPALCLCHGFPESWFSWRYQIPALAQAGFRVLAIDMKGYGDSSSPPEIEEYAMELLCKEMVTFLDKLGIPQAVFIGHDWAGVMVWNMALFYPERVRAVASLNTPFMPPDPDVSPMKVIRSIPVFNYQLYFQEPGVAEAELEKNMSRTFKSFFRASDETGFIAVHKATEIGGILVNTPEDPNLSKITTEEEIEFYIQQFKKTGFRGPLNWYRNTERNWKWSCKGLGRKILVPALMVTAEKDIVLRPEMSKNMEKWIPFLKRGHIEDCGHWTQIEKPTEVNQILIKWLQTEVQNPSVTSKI

FAAH = target: T2, FAAH (Mus musculus, UniProt O08914); type: in vivo; details: mice, 1 mg/kg i.p. in DMSO, 4 h after dosing
T2 sequence (O08914 1-579): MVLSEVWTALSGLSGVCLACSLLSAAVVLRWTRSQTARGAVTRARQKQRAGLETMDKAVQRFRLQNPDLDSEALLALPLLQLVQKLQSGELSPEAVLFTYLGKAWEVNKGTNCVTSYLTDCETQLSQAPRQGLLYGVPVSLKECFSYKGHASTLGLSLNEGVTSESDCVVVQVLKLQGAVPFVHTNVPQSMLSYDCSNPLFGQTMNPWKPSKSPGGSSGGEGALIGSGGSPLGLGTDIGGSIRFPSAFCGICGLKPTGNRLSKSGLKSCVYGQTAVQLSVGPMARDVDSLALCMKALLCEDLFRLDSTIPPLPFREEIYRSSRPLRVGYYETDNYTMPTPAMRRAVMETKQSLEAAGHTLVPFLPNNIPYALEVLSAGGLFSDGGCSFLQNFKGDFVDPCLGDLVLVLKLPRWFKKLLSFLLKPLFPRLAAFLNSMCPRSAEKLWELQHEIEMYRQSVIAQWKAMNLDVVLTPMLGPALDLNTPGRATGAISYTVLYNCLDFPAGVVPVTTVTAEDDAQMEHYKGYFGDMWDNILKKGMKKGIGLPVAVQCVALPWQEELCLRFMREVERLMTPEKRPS
Method in brief: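 Male Swiss Webster mice got test compound in 20 μL DMSO i.p. and were killed 4 h later. Tissue was homogenized about fivefold by weight in 20 mM phosphate, pH 7.4, 5 mM EDTA, then diluted 1000-fold (liver) or 100-fold (brain) in 100 mM phosphate, pH 8.0, 0.1% BSA. OMP (100 μM final) hydrolysis was read by fluorescence (303/394 nm) for 10 min, normalized to BCA protein, and expressed as % of vehicle.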

human CES2 = target: T3, human CES2 (Homo sapiens, UniProt O00748); experiment: Esterase assay, CES2; type: biochemical
T3 sequence (O00748 27-559): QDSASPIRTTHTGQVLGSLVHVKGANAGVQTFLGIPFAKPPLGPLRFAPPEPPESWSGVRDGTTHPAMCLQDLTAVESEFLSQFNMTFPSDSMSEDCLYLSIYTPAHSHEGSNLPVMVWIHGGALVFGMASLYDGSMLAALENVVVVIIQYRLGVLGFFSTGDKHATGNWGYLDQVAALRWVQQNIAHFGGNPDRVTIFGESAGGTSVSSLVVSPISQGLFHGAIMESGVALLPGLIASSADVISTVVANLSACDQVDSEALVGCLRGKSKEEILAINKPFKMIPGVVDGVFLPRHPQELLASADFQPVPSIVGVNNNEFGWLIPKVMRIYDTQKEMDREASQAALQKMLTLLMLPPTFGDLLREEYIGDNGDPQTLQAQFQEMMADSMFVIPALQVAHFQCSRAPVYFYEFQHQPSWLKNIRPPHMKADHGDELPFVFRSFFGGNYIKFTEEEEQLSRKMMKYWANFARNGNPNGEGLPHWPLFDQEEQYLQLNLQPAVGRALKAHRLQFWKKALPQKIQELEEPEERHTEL
Method in brief: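 Crude recombinant human CES2 extract was used with 5 min inhibitor preincubation in 0.1 M sodium phosphate, pH 8, 0.1 mg/mL BSA, 2% final DMSO. Substrate was cyano(6-methoxynaphthalen-2-yl)methyl acetate (50 μM final). […] Triplicates.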

[1] = Cassette dosing pharmacokinetics in mice; type: in vivo; details: male, Swiss Webster, mouse, whole blood, po, 1 mg/kg
Method in brief: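 Test compounds were given as a cassette cocktail at 1 mg/kg each, p.o. in PEG300, to groups of 4 rats or 4 mice. Blood was taken by tail vein at set intervals and group averages were used.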

human sEH = target: T4, human sEH (Homo sapiens, UniProt P34913); experiment: FRET-based displacement assay for inhibitor dissociation from sEH; type: binding
T4 sequence (P34913 1-555): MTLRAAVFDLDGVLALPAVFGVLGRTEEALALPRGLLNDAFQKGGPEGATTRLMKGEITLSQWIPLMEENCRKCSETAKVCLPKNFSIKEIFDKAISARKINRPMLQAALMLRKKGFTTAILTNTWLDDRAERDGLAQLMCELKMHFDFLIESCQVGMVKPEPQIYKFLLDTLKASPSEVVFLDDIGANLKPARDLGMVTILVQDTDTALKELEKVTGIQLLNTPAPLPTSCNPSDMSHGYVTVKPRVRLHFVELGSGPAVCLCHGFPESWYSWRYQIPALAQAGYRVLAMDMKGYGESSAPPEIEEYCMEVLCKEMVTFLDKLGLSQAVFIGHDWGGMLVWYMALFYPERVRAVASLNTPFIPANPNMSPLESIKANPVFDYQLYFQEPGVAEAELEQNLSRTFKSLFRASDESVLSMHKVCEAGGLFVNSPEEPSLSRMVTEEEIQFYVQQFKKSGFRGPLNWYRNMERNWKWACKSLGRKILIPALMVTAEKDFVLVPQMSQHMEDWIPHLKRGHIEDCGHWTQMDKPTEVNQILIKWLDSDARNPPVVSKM

AUC [1]	Cmax [1]	t1/2 (half-life on the enzyme) (human sEH; human sEH)	koff (human sEH; read-out: koff × 10^–3)	SMILES	residual brain sEH activity, % of control (sEH)	residual brain FAAH activity, % of control (FAAH; brain)	residual liver FAAH activity, % of control (FAAH; liver)	IC50 (human CES2)
–	–	–	–	O=C(Nc1cccnc1)N1CCC(Cc2cccc(Oc3ccc(C(F)(F)F)cn3)c2)CC1 [PF-3845, reference compound]	63 ± 14%	0.2 ± 0.1%	22 ± 2%	1.1 µM
410 nM·h	0.037 µM	4.4 min	2.7 s⁻¹	O=C(Nc1ccc(C(F)(F)F)cc1F)N1CCC(Cc2cccc(Oc3ccc(C(F)(F)F)cn3)c2)CC1 [compound 18]	–	–	–	–
